# A selection: hits, their analogues and other compounds. The true share with any hit is near 10%.
# WT yeast gro inh – growth inhibition of WT yeast, mitochondrial fusion screen; 190,000 tested, 2.1% active; inhibition, % at 10 µM; AID 1362; mitochondrial fusion phenotypic screen, WT strain; in the data active means inhibition above about 58%; tested in S. cerevisiae
# L major viab – inhibitors of Leishmania major promastigote growth | Leishmania major promastigotes, resazurin fluorescence viability | inhibition, % at 10 µM | 200,000 tested, 9% active | AID 1063; in the data active means inhibition above about 50%;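 further: promastigotes grown with compound for 44 hours at 28 °C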
# PMI activator – activators of human phosphomannose isomerase | P34949 | purified human PMI, coupled resazurin fluorescence, 20 min; active compounds read high; 1 = vehicle control, 0 substrate-free wells | activation factor at 20 µM | 190,000 tested, 0.005% active;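 active means activation factor of 2 or more at 20 µM, relative to plate controls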
# Target sequence (P34949 whole entry, looked up): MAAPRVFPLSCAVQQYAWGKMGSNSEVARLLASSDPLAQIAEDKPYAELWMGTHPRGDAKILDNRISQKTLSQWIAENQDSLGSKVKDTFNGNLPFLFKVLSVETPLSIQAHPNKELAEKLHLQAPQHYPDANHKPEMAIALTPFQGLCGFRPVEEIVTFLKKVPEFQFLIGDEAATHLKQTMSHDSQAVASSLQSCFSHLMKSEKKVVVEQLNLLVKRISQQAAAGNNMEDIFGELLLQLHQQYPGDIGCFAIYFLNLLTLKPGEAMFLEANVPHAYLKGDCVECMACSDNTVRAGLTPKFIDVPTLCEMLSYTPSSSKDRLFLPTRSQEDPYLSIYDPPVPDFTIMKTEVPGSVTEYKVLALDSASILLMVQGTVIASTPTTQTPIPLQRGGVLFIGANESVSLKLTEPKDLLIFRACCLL
# PMI act hi M6P – PMI (human) activation, high substrate; coupled PMI enzyme assay, resazurin fluorescence, 20 min; active compounds read high; 1 = untreated enzyme, 0 = substrate-free blank; activation factor at 20 µM; 190,000 tested, 0.34% active;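 active means activation factor of 2 or more at 20 µM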
#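 Test system: Human PMI in coupled enzyme assay | Input: 15 ng/mL PMI | Medium: HEPES-buffered pH 7.4 with magnesium and detergent | Compound: One concentration, 20 µM, in 1% DMSO | Incubation: Enzyme reaction with compound 20 min at room temperature | Detection: Diaphorase-driven resazurin-to-resorufin fluorescence, excitation 544, emission 590 nm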
# Diaphorase act – counter-screen for diaphorase-based assays: diaphorase activators and chemical reducers. Diaphorase/resazurin coupled assay, resorufin fluorescence, 16 min; active compounds read high; 1 = vehicle wells, 0 = NADH-free wells. activation factor at 20 µM. 190,000 tested, 0.005% active;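 active means diaphorase activity raised at least twofold by the compound at 20 µM; inactive means activation factor below 2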
#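 Assay system: bacterial diaphorase enzyme (C. kluyveri) / Input: enzyme 0.07 U/mL final / Medium: 50 mM HEPES pH 7.4 with 4.542 mM MgCl2, 0.005% Tween 20 / Doses: single compound dose of 20 µM, 1% DMSO final / Incubation: 16 min enzyme reaction, ambient temperature / Signal: fluorescence, excitation 544 nm and emission 590 nm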
# * hit, by the source's call; / = not tested or not shown.
SMILES,WT yeast gro inh,L major viab,PMI activator,PMI act hi M6P,Diaphorase act
O=C(CCC1CCCC1)N1CCN(C2CCCC2)CC1,8,94*,0.9,1,0.9
Cc1ccc(/C=C2\CCCC3=C2NC(=S)NC3c2ccc(C)cc2)cc1 (stereo not drawn),10,8,1.6,2*,0.9
CC1(CC(=O)N/N=C/c2cc([N+](=O)[O-])c(O)cc2O)OCCO1,-13,-3,1.1,1.4,0.4
Nc1nc(F)cc(NCc2ccccc2)n1,-30,-3,0.9,0.9,0.9
CS(=O)(=O)Nc1cccc(C2=NN(C(=O)c3ccccc3Cl)C(c3ccccc3O)C2)c1 (stereo not drawn),-1,-7,1,0.9,0.8
C/C(=N\NC(=O)c1cccc([N+](=O)[O-])c1)c1ccncc1,-3,11,1.2,1.1,1
CC(=O)c1c(C)[nH]c(C(=O)OCC(=O)Nc2cc(S(=O)(=O)N3CCCC3)ccc2Cl)c1C,-9,72*,1,1.1,0.9
Fc1cccc(Cn2cc(C(=S)N3CCCCC3)c3ccccc32)c1,76*,3,0.9,0.9,0.9
Cc1ccc(NC(=O)C(Cc2ccccc2)N2C(=O)C3C4CCC(C4)C3C2=O)cc1Cl (stereo not drawn),-6,88*,0.8,0.9,0.8
O=C(NCC(c1ccco1)N1CCCCC1)c1ccc2c(c1)S(=O)(=O)c1ccccc1C2=O (stereo not drawn),3,35,1,0.9,0.9
Cn1ccnc1SCC(=O)Nc1nc2c(F)c(F)c(F)cc2s1,-12,-3,0.9,0.9,1
Cc1cc(-c2ccccc2)nc(SCC(=O)N2CCCC2)n1,-6,2,1.1,1.1,0.9
O=C(CNC(=O)c1ccccc1F)N/N=C/c1cc(Br)ccc1OCc1ccccc1,2,8,0.7,0.8,0.8
NC(=O)CCn1nc(-c2ccc(Cl)cc2)c2ccccc2c1=O,10,3,0.9,1,0.9
NS(=O)(=O)c1ccc(NC(=O)/C=C/c2ccccc2[N+](=O)[O-])cc1,-6,69*,0.9,0.9,0.8
CC1CCCN(Cc2cccc(Oc3ccccc3)c2)C1 (stereo not drawn),1,100*,1,1,1
COc1ccc(NC(=O)c2ccccc2[N+](=O)[O-])cc1,6,-7,1.1,1.2,0.9
CC(C)[C@H](NC(=O)c1ccco1)C(=O)NC12CC3CC(CC(C3)C1)C2,2,45,1,1,0.9
Cc1c(N2C(=O)/C(=C\c3ccc(N(C)C)cc3)N(C)C2=S)c(=O)n(-c2ccccc2)n1C,11,4,0.9,0.9,0.9
CN1/C(=C\C(=O)c2ccccc2Cl)c2ccccc2CC1(C)C,-12,70*,0.8,0.8,1
O=C(Nc1cnn(C23CC4CC(CC(C4)C2)C3)c1)c1cnn2c(C(F)(F)F)cc(-c3ccco3)nc12,46,82*,1,1,0.9
COc1cccc(C(=O)OCC(=O)Nc2cc(C)c(C)cc2[N+](=O)[O-])c1,5,2,1.1,1.1,1
CCC(=O)NC(=S)Nc1ccc(NC(=O)CC)cc1,4,-2,1,0.9,0.9
CC1CC(C)CN(S(=O)(=O)c2ccc(C(=O)N(c3ccccn3)C3CCCCC3)cc2)C1 (stereo not drawn),21,11,1.1,1,0.9
CS(=O)(=O)N1CCc2cc(C(=O)N3CCOCC3)ccc21,82*,-9,0.8,0.8,0.8
SMILES,WT yeast gro inh,L major viab,PMI activator,PMI act hi M6P,Diaphorase act
COc1cccc(Cn2cccc(NC(=O)NC3CCCCC3)c2=O)c1,-6,99*,0.8,0.9,0.7
O=C(CN1CCC(NC(=O)c2ccccc2Cl)CC1)NCc1ccco1,5,10,1.1,1.1,0.9
COc1cc(CCC(=O)Nc2ccc(Br)c(C(F)(F)F)c2)cc(OC)c1OC,14,13,0.8,0.9,0.8
Cc1nc(N=C(N)N)nc2ccccc12,18,2,1.1,1,1
CCC1CCCCN1CCCNC(=O)c1cn(CC)c2ccc(S(=O)(=O)N3CCc4ccccc4C3)cc2c1=O (stereo not drawn),10,98*,1,1,0.8
COc1ccccc1CNN,-1,-4,1.6,2.2*,0.8
COc1ccc(C2C3=C(CC(C)(C)CC3=O)Nc3cc4c(cc32)OCO4)cc1 (stereo not drawn),5,99*,0.9,1,0.8
Nc1cccc2c1C(=O)N(C(=O)/C=C/c1ccc(F)cc1)C2=O,14,-4,1,0.8,0.7
Cc1cc(C)cc(NS(=O)(=O)c2ccc(NC(=S)NC(=O)c3ccc(Br)o3)cc2)c1,47,95*,0.9,0.9,0.9
CC(=O)c1cccc(NC(=O)/C=C/c2ccc([N+](=O)[O-])s2)c1,-11,15,1,0.9,0.8
CN(c1ccccc1)S(=O)(=O)c1cccc(NC(=O)c2cc(=O)c3ccccc3o2)c1,28,80*,1,1.1,0.8
Cc1ccc(OCCOCCn2ccnc2)c(Br)c1,4,92*,1,1,1.1
CCN(CC)c1ccc(/C=N/Nc2ccc(C)cc2)c(O)c1,-17,-2,1.2,1.7,0.6
CCn1c(/C=C/N(C(C)=O)c2ccccc2)[n+](CCCS(=O)(=O)[O-])c2cc(Cl)c(Cl)cc21,12,0,/,/,/
COc1cccc(COC(=O)c2nn(-c3ccccc3)nc2N)c1,7,-5,1,1,1
Nc1c(C(=O)c2ccccc2O)cnn1-c1ccc(S(=O)(=O)N2CCOCC2)cc1[N+](=O)[O-],11,-4,1,1,0.7
CCCCNC(=O)CNC(=S)N(Cc1ccccc1F)C1CCCCC1,9,6,1,1,1
COc1cccc(C(=O)/C=C/Nc2ccc(S(=O)(=O)Nc3cccc(C(C)=O)c3)cc2)c1,-3,82*,0.9,1,0.9
CN(Cc1ccccc1)S(=O)(=O)c1ccc(C(=O)Nc2nnc(C3CC3)o2)cc1,74*,99*,1,0.9,0.8
CC(NC(=O)CCc1ccc(S(=O)(=O)NC2CCCCC2)cc1)c1ccccc1 (stereo not drawn),6,96*,1,1.1,0.9
S=C(NC1CCCC1)NN1CCOCC1,5,-7,0.9,0.8,0.9
CCOc1ccc(C(c2c(NC(=O)c3ccccc3)sc(C)c2C)N2CCN(C)CC2)cc1 (stereo not drawn),78*,52*,0.8,0.9,0.9
O=C(CCC(=O)N1CCN(S(=O)(=O)c2ccc(Cl)cc2)CC1)Nc1ccc(Cl)cc1Cl,41,5,0.9,0.9,0.7
CCOc1ccccc1NC(=S)N1CCC(NC(=O)NC23CC4CC(CC(C4)C2)C3)CC1,-18,60*,1,1,0.8
Cc1cccc(NC(=S)N=Nc2c(O)[nH]c3ccccc23)c1,59*,97*,1.1,1,0.9
CC1=C(C(=O)OC(C)C)C(c2ccc(N(C)C)cc2)C2=C(CC(C)(C)CC2=O)N1 (stereo not drawn),9,23,0.9,1.1,0.8

# Assay outcomes (PubChem BioAssay)
